A short description of test [1]: Her2 expression decrease, cell viability multiplex – SKBR3 breast tumor cells, AlphaScreen, ATP viability, primary screen (AID 461;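 active means Her2 level under about 52% in both replicate screens, with viability over 70% of control, limit read from the data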;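 on Her2 level: lower value means less Her2 protein in the cells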;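 on viability: percent of carrier control wells set as 100% viability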). The note with it: SKBR3 Her2 protein level, 18-24 h, measured here: SKBR3 viability, ATP luminescence, at 10 µM.
For test [2], the target named is Receptor tyrosine-protein kinase erbB-2 (Homo sapiens) (UniProt P04626). Described as above. The note with it: 18-24 h, at 10 µM, stronger effect = lower value.
Chain of Receptor tyrosine-protein kinase erbB-2 (Homo sapiens) (P04626 whole entry, looked up): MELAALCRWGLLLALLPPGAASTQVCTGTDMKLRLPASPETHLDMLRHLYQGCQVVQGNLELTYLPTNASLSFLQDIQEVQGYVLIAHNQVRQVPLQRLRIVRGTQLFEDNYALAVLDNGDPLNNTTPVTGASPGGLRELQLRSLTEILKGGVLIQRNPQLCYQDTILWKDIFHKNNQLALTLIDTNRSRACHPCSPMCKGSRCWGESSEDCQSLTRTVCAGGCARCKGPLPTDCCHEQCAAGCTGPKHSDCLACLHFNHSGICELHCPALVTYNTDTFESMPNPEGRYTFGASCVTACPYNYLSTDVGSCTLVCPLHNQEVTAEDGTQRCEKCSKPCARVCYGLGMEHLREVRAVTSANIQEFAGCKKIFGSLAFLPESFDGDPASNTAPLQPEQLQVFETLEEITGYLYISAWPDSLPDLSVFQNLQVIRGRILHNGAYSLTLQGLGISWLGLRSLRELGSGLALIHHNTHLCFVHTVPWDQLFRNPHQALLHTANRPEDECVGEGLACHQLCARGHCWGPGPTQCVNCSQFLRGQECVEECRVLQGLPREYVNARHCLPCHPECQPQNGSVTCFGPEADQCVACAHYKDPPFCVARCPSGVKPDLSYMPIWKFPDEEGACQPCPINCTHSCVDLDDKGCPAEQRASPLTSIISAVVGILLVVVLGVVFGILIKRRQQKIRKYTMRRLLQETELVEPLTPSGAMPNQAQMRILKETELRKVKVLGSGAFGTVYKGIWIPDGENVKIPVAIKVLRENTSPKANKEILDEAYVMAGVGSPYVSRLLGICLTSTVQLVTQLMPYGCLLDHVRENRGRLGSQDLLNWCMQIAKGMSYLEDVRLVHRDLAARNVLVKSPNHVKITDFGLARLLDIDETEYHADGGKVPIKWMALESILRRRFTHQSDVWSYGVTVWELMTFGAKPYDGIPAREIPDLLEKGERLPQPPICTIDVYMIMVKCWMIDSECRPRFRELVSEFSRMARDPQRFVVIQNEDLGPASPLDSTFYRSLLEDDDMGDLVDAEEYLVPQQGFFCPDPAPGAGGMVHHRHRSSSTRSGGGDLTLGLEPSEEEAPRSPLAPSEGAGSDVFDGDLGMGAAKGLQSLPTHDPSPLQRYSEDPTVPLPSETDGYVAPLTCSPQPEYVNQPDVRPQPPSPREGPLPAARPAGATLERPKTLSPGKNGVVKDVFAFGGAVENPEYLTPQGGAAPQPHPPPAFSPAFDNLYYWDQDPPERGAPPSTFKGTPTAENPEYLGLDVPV
Test [3] can be described thus: reduced viability of SK-BR-3 breast cancer cells – cell-based, 24 h, human, pilot screen (AID 572;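 active means viability at or below 10% of carrier control in both of two separate runs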;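 further: compound exposure lasted between 18 and 24 h rather than exactly 24 h; 100% = carrier-treated control wells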). As to conditions: SK-BR-3 viability, CellTiter-Glo luminescence, at 10 µM, stronger effect = lower value.
A short description of test [4]: HUVEC growth inhibition – cell-based, human, primary screen (AID 575;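 active means viability at or below 30% in both replicate assays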;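 further: 100% = median of untreated cell wells with 0.1% DMSO on each plate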). As to conditions: HUVEC proliferation, CellTiter-Glo luminescence, 72 h; at 10 µM; stronger effect = lower value. The gist of the method:
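Assay system: Primary human umbilical vein endothelial cells | Quantity: 1250 cells per well | Medium: Supplemented EBM, 2% fetal bovine serum | Detection: CellTiter-Glo luminescence measuring cellular ATP | Read-out: % viability vs DMSO wells | Plate: Collagen-coated 384-well format | Times: 72 h exposure, 37 °C, 5% CO2, 30 min RT equilibration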

A short description of test [5]: H69AR cell proliferation blockers – human, duplicate replicates, primary screen (AID 580).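 Further: 100% = mean luminescence of untreated wells and 0% = no signal.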 The note with it: H69AR lung tumor cells viability, ATP luminescence, 72 h; at 10 µM; stronger effect = lower value.
The nature of test [6]: MRP1 drug-resistance reversers in H69AR cells – cell-based, doxorubicin co-treatment, pilot screen (AID 601;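 active means viability loss from added drug above about 55%, and viability with drug at most 40%, in both replicates, limit read from the data, passing the limit was not always enough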). The note with it: CellTiter-Glo, 72 h, at 10 µM; for differential viability (reversal): stronger effect = higher value. In general terms: In ATP-based viability assays light output follows the ATP content of the culture.
The nature of test [7]: yeast transport mutant growth inhibition pilot in 384-well plates, post-Golgi transport modulator project (AID 636; in the data active means inhibition above about 31%). The note with it: absorbance 615 nm, about 18 h, stronger effect = higher value.
Test [8] is described as follows: growth suppression of yeast trafficking mutant, preliminary HTS, modulators of trafficking downstream of Golgi apparatus project, 1536-format plate, OD 615 nm (AID 637; in the data active means inhibition above about 30%). As to conditions: yeast transport mutant growth, absorbance 615 nm, 18 h; stronger effect = higher value.
Where [9] appears, read: H69AR cells + 2 uM doxorubicin, measured here: viability with 2 uM doxorubicin, stronger effect = lower value.
The mark [10] stands for this setting: H69AR cells, compound alone cytotoxicity.

The values below come from PubChem BioAssay.

Each structure is given as a SMILES string. Calls of active or inactive are those of the source.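 How the source made its calls, unless noted: active means viability at or under a set limit in both replicates, limit being median viability minus 3 SD (cut at about 48% in these data, passing the limit was not always enough); inconclusive means at or under the limit in just one replicate; inactive means at or above the limit in both replicates.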

By viability is commonly meant a read-out of living cells in per cent, often relative to untreated cells. As usually defined, the inhibition is the drop in the measured response relative to a control, in per cent.

Take `CS(=O)(=O)N(CC(=O)NCc1ccccn1)c1ccc2c(c1)OCCO2`: the viability is 104% in test [1]; 104% (inactive) in test [3]; 96.8% (inactive) in test [4]; 97.8% (inactive) in test [5]; 87.9% in test [6] (setting [9]); 97.8% in test [6] (setting [10]). The Her2 level in test [2] was 104% (inactive). Further, the differential viability (reversal) in test [6] (H69AR cells + 2 uM doxorubicin) is 9.83% (inactive). Moreover, the inhibition in test [7] was -6.93% (inactive); in test [8], 4.35% (inactive).
On to `COCCCN1C(=O)C(O)=C(C(=O)c2ccco2)C1c1ccc(Br)cc1` (stereo not given), for which the viability was 102% in test [1]; 102% (inactive) in test [3]; 99.5% (inactive) in test [4]; 97.6% (inactive) in test [5]; 87.4% in test [6] (setting [9]); 97.6% in test [6] (setting [10]). The Her2 level in test [2] was 89.5% (inactive). The differential viability (reversal) in test [6] (H69AR cells + 2 uM doxorubicin) is 10.2% (inactive). Also, the inhibition in test [7] is -6.13% (inactive); in test [8] it was 0.81% (inactive).
Turning to `CC(C)Cn1c(N)c(C(=O)COC(=O)c2cc(-c3ccco3)nc3ccccc23)c(=O)n(C)c1=O`, the viability is 78.5% in test [1]; 78.5% (inactive) in test [3]; 66.8% (inactive) in test [4]; 89.3% (inactive) in test [5]; 91.1% in test [6] (setting [9]); 89.3% in test [6] (setting [10]). In test [2], the Her2 level was 80% (inactive). Also, the differential viability (reversal) in test [6] (H69AR cells + 2 uM doxorubicin) is -1.72% (inactive). For the same compound, the inhibition in test [7] was -4.32% (inactive); in test [8], -6.67% (inactive).
For `Cc1cc(O)c(C(C)C)cc1N=C1CSC(=O)N1`, the viability in test [1] is 89%; in test [3], 89% (inactive); in test [4], 95.3% (inactive); in test [5], 87.7% (inactive); in test [6] (setting [9]) it was 86%; in test [6] (setting [10]) it was 87.7%. In test [2], the Her2 level is 78.5% (inactive). For the same compound, in test [6] (H69AR cells + 2 uM doxorubicin), the differential viability (reversal) was 1.7% (inactive). The inhibition was -2.11% (inactive) in test [7] and -1.82% (inactive) in test [8].
For the compound `Cc1ccc(Cc2c(C)nc3c(C(=O)O)cnn3c2C)cc1`, the viability is 93.5% in test [1]; 93.5% (inactive) in test [3]; 85.5% (inactive) in test [4]; 91.9% (inactive) in test [5]; 102% in test [6] (setting [9]); 91.9% in test [6] (setting [10]). The Her2 level in test [2] is 114% (inactive). In addition, in test [6] (H69AR cells + 2 uM doxorubicin), the differential viability (reversal) is -10.4% (inactive). Further, the inhibition in test [7] is -4.34% (inactive); in test [8] it was -5.17% (inactive).
In the case of `COCCN(C(=O)c1csnn1)C(C(=O)NC1CCCCC1)c1cccs1` (stereo not given), the viability in test [1] is 100%; in test [3], 100% (inactive); in test [4] it was 94.7% (inactive); in test [5], 98.9% (inactive); in test [6] (setting [9]), 87.9%; in test [6] (setting [10]), 98.9%. In addition, the Her2 level in test [2] is 89% (inactive). Also, the differential viability (reversal) in test [6] (H69AR cells + 2 uM doxorubicin) is 11% (inactive). Also, the inhibition in test [7] was -7.6% (inactive); in test [8], 2.86% (inactive).
In the case of `CSCCC(NC(=O)c1ccco1)C(=O)OC(C)C(=O)NC(=O)NC1CCCCC1` (stereo not given), the viability is 88% in test [1]; 88% (inactive) in test [3]; 96.1% (inactive) in test [4]; 111% (inactive) in test [5]; 95% in test [6] (setting [9]); 111% in test [6] (setting [10]). The Her2 level in test [2] was 99% (inactive). Moreover, the differential viability (reversal) in test [6] (H69AR cells + 2 uM doxorubicin) is 16.1% (inactive). For the same compound, the inhibition in test [7] was -3.9% (inactive); in test [8] it was 8.52% (inactive).
With `CC(C)OC(=O)CN1C(=O)C(C)(C)Oc2ccc(C(=O)NC3CC3)cc21`, the viability is 96% in test [1]; 96% (inactive) in test [3]; 93.1% (inactive) in test [4]; 91.6% (inactive) in test [5]; 94.3% in test [6] (setting [9]); 91.6% in test [6] (setting [10]). Moreover, the Her2 level in test [2] is 92.5% (inactive). Further, the differential viability (reversal) in test [6] (H69AR cells + 2 uM doxorubicin) was -2.77% (inactive). In addition, the inhibition in test [7] is -3.2% (inactive); in test [8] it was 1.94% (inactive).
As to `Cc1ccc(NC(=O)CSc2nnc(NC(=O)CN3CCOCC3)s2)cc1`, the viability was 102% in test [1]; 102% (inactive) in test [3]; 98% (inactive) in test [4]; 94.1% (inactive) in test [5]; 84.4% in test [6] (setting [9]); 94.1% in test [6] (setting [10]). For the same compound, the Her2 level in test [2] is 82% (inactive). In addition, in test [6] (H69AR cells + 2 uM doxorubicin), the differential viability (reversal) is 9.71% (inactive). In addition, the results for the inhibition in test [7] and in test [8] were -5.33% (inactive) and -2.46% (inactive), respectively.
Take `Nc1ncnc(Nc2ccccc2C(F)(F)F)n1`: the viability in test [1] is 93.5%; in test [3] it was 93.5% (inactive); in test [4] it was 99.5% (inactive); in test [5], 95.6% (inactive); in test [6] (setting [9]), 93.3%; in test [6] (setting [10]), 95.6%. Also, in test [2], the Her2 level was 110% (inactive). The differential viability (reversal) in test [6] (H69AR cells + 2 uM doxorubicin) is 2.26% (inactive). The figures for the inhibition in test [7] and in test [8] were 5.19% (inactive) and -11.2% (inactive), respectively.
Take `C/C(=N\O)C(=O)NCc1ccccn1`: the viability in test [1] is 102%; in test [3] it was 102% (inactive); in test [4] it was 85.3% (inactive); in test [5] it was 92.2% (inactive); in test [6] (setting [9]), 96.4%; in test [6] (setting [10]), 92.2%. In addition, in test [2], the Her2 level was 134% (inactive). Moreover, the differential viability (reversal) in test [6] (H69AR cells + 2 uM doxorubicin) was -4.16% (inactive). Besides, the inhibition in test [7] is 4.61% (inactive); in test [8] it was 11.2% (inactive).
Regarding `CCC1=C(C(=O)OC)C(c2cc(OC)ccc2OC)C(C#N)=C(N)O1` (stereo not given), the viability in test [1] was 99.5%; in test [3], 99.5% (inactive); in test [4], 71.9% (inactive); in test [5], 87.2% (inactive); in test [6] (setting [9]), 87.2%; in test [6] (setting [10]), 87.2%. For the same compound, in test [2], the Her2 level was 87.5% (inactive). Moreover, the differential viability (reversal) in test [6] (H69AR cells + 2 uM doxorubicin) is -0.035% (inactive). For the same compound, the inhibition in test [7] is -6.67% (inactive); in test [8], -0.98% (inactive).
Regarding `CCCn1c(NC(=O)C2COc3ccccc3O2)nc2ccccc21` (stereo not given), the viability in test [1] is 99.5%; in test [3] it was 99.5% (inactive); in test [4], 66.1% (inactive); in test [5], 67.8% (inactive); in test [6] (setting [9]) it was 81.6%; in test [6] (setting [10]), 67.8%. Moreover, the Her2 level in test [2] was 90% (inactive). For the same compound, in test [6] (H69AR cells + 2 uM doxorubicin), the differential viability (reversal) is -13.7% (inactive). The results for the inhibition in test [7] and in test [8] were -3.47% (inactive) and 5.74% (inactive), respectively.
As for `O=C(Nc1ccc(Cl)cc1C(=O)Nc1ccncc1)c1ccco1`, the viability is 121% in test [1]; 121% (inactive) in test [3]; 70.1% (inactive) in test [4]; 41.3% (active) in test [5]; 60.5% in test [6] (setting [9]); 41.3% in test [6] (setting [10]). For the same compound, in test [2], the Her2 level was 48.5% (active). Further, in test [6] (H69AR cells + 2 uM doxorubicin), the differential viability (reversal) was -19.2% (inactive). In addition, the inhibition was -1.84% (inactive) in test [7] and -1.59% (inactive) in test [8].
With `Cc1ccc2cc(C#N)c(NCCCNC(=O)C3CCCO3)nc2c1` (stereo not given), the viability is 106% in test [1]; 106% (inactive) in test [3]; 104% (inactive) in test [4]; 99% (inactive) in test [5]; 86.4% in test [6] (setting [9]); 99% in test [6] (setting [10]). Further, in test [2], the Her2 level is 73% (inactive). For the same compound, in test [6] (H69AR cells + 2 uM doxorubicin), the differential viability (reversal) is 12.6% (inactive). Further, the inhibition in test [7] is -6.71% (inactive); in test [8], 6.19% (inactive).
